Results: ChEMBL document CHEMBL2029265, “2-(Pyrrolidin-1-yl)ethyl-3,4-dihydroisoquinolin-1(2H)-one derivatives as potent and selective histamine-3 receptor antagonists” (J Med Chem, 2012)

What was measured:
[1] = Volume of distribution in Long Evans rat at 2 mg/kg, iv administered as single bolus dose; type: ADME, organism-based; set-up: dose 2 mg/kg, route intravenous; settings: in vivo
Method in brief: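 Male Long Evans rats, single intravenous bolus 2 mg/kg, vehicle DMSO/80% PEG 200. Plasma pharmacokinetics.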

[2] = Cmax in Long Evans rat at 10 mg/kg, po administered as single dose; type: ADME, organism-based; set-up: dose 10 mg/kg, route oral; settings: in vivo
Method in brief: (§1)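 Male Long Evans rats received one oral dose of 10 mg/kg, formulated in 2% Tween/0.5% methyl cellulose in water. Plasma pharmacokinetic parameters were derived from this single dose.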

[3] = tested on: Salmonella typhimurium; experiment: Mutagenic activity in Salmonella typhimurium assessed as revertants by Ames test; type: toxicity, organism-based; settings: salmonella enterica subsp. enterica serovar typhimurium
Method in brief: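 Screening Ames bacterial reverse mutation assay in Salmonella typhimurium, run at multiple dosages.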

[4] = tested on: Rattus norvegicus; experiment: Reversal of time-induced cognitive deficit in po dosed rats by novel object recognition test; type: functional; settings: read-out: MED
[5] = Clearance in beagle dog at 2 mg/kg, iv administered as single bolus dose; type: ADME, organism-based, Canis lupus familiaris; set-up: dose 2 mg/kg, route intravenous; settings: in vivo
Method in brief: (§2)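 Male beagle dogs received a single intravenous bolus dose of 2 mg/kg. Plasma clearance, volume of distribution and elimination half-life were determined.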

[6] = tested on: Rattus norvegicus; experiment: Toxicity in rat assessed as epithelial hyperplasia at 600 mg/kg/day administered for 14 days as repeat dose; type: organism-based; settings: in vivo, 336 h
[7] = tested on: Canis familiaris; experiment: Toxicity in dog assessed as arrhythmia at 20 mg/kg/day administered for 14 days as repeat dose; type: organism-based, Canis lupus familiaris; settings: in vivo, 336 h
Method in brief: (§3)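 Dogs dosed for 14 days in a repeat-dose toxicity study at 20, 60 and 120 mg/kg/day. Clinical signs and QTc monitored.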

[8] = Toxicity in dog; type: organism-based, Canis lupus familiaris; settings: in vivo
Method in brief: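 14-day repeat-dose study in dogs at 20, 60 and 120 mg/kg/day, with clinical observation including cardiac rhythm and QTc; maximum tolerated dose derived from findings across dose groups.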

[9] = tested on: Canis familiaris; experiment: Toxicity in dog assessed as convulsions at >/= 60 mg/kg/day administered for 14 days as repeat dose; type: organism-based, Canis lupus familiaris; settings: in vivo, 336 h; method in brief: as §3
[10] = Oral bioavailability in beagle dog at 10 mg/kg administered as single dose; type: ADME, organism-based, Canis lupus familiaris; settings: in vivo
[11] = tested on: Mus musculus; experiment: Reversal of MK-801-induced memory deficit in po dosed mice at measured after 24 hrs by social odor recognition test; settings: read-out: MED
[12] = Terminal half life in Long Evans rat at 10 mg/kg, po administered as single dose; type: ADME, organism-based; set-up: dose 10 mg/kg, route oral; settings: in vivo, read-out: beta t1/2 (converted)
Method in brief: (§4)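 Male Long Evans rats, single oral dose 10 mg/kg in 2% Tween/0.5% methyl cellulose in water. Plasma pharmacokinetics.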

[13] = AUC (0 to infinity) in Long Evans rat at 10 mg/kg, po administered as single dose; type: ADME, organism-based; set-up: dose 10 mg/kg, route oral, time infinity; settings: plasma; method in brief: as §1
[14] = Tmax in Long Evans rat at 10 mg/kg, po administered as single dose; type: ADME, organism-based; set-up: dose 10 mg/kg, route oral; settings: in vivo; method in brief: as §4
[15] = Volume of distribution in beagle dog at 2 mg/kg, iv administered as single bolus dose; type: ADME, organism-based, Canis lupus familiaris; set-up: dose 2 mg/kg, route intravenous; settings: in vivo
Method in brief: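 Male beagle dogs, single intravenous bolus 2 mg/kg. Plasma pharmacokinetics.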

[16] = Clearance in Long Evans rat at 2 mg/kg, iv administered as single bolus dose; type: ADME, organism-based; set-up: dose 2 mg/kg, route intravenous; settings: in vivo
Method in brief: (§5)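 Male Long Evans rats were given a single intravenous bolus of 2 mg/kg in DMSO/80% PEG 200. Clearance, volume of distribution and elimination half-life were derived.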

[17] = Elimination half life in beagle dog at 2 mg/kg, iv administered as single bolus dose; type: ADME, organism-based, Canis lupus familiaris; set-up: dose 2 mg/kg, route intravenous; settings: in vivo, read-out: beta t1/2 (converted); method in brief: as §2
[18] = tested on: Canis familiaris; experiment: Toxicity in dog assessed as QTc prolongation at 20 mg/kg/day administered for 14 days as repeat dose; type: organism-based, Canis lupus familiaris; settings: in vivo, 336 h; method in brief: as §3
[19] = Toxicity in rat; type: organism-based; settings: in vivo
Method in brief: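 14-day repeat-dose study in rats at 60, 200 and 600 mg/kg/day, with clinical observation and tissue findings; maximum tolerated dose derived from findings across dose groups.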

[20] = Oral bioavailability in Long Evans rat at 10 mg/kg administered as single dose; type: ADME, organism-based; settings: in vivo; method in brief: as §1
[21] = tested on: Rattus norvegicus; experiment: Toxicity in rat assessed as respiratory distress at 600 mg/kg/day administered for 14 days as repeat dose; type: organism-based; settings: in vivo, 336 h
[22] = Elimination half life in Long Evans rat at 2 mg/kg, iv administered as single bolus dose; type: ADME, organism-based; set-up: dose 2 mg/kg, route intravenous; settings: in vivo, read-out: beta t1/2 (converted); method in brief: as §5
[23] = molecular target: CYP3A4 (Homo sapiens, UniProt P08684); experiment: Inhibition of CYP3A4 at 3 uM; type: ADME
Sequence of CYP3A4 (P08684 whole entry): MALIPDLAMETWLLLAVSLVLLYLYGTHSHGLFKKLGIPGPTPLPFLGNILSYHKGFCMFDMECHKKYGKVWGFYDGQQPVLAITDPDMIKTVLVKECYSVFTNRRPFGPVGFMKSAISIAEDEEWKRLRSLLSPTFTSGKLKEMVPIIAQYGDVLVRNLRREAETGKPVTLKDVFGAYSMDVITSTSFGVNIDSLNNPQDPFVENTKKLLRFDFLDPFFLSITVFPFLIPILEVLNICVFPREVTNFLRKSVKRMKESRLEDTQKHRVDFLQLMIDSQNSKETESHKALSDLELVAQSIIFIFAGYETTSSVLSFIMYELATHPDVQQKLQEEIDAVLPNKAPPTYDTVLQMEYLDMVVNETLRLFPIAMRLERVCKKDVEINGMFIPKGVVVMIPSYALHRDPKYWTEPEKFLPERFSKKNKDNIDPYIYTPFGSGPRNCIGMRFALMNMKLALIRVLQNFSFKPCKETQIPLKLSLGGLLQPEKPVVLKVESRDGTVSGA

[24] = molecular target: Histamine H3 receptor (Homo sapiens, UniProt Q9Y5N1); experiment: Displacement of [3H]-(R)-alpha-methylhistamine from human H3 receptor expressed in HEK293T cells after 120 mins by scintillation counting; type: cell-based, HEK-293T
Sequence of Histamine H3 receptor (Homo sapiens, UniProt Q9Y5N1) (Q9Y5N1 whole entry): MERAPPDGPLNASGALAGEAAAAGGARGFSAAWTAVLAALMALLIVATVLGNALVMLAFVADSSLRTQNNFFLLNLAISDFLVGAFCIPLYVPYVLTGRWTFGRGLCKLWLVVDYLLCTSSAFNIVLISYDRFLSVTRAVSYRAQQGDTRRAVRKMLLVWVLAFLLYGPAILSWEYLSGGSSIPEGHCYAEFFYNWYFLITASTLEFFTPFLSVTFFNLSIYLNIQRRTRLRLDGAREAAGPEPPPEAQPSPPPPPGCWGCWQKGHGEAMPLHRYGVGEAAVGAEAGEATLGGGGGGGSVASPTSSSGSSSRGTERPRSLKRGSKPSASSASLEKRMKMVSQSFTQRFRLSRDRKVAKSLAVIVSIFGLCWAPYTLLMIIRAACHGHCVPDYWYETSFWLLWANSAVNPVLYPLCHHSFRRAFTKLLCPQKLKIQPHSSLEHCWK

[25] = molecular target: Histamine H3 receptor (Rattus norvegicus, UniProt Q9QYN8); experiment: Displacement of [3H]-(R)-alpha-methylhistamine from rat H3 receptor expressed in HEK293T cells after 120 mins by scintillation counting; type: cell-based, HEK-293T
Sequence of Histamine H3 receptor (Rattus norvegicus, UniProt Q9QYN8) (Q9QYN8 whole entry): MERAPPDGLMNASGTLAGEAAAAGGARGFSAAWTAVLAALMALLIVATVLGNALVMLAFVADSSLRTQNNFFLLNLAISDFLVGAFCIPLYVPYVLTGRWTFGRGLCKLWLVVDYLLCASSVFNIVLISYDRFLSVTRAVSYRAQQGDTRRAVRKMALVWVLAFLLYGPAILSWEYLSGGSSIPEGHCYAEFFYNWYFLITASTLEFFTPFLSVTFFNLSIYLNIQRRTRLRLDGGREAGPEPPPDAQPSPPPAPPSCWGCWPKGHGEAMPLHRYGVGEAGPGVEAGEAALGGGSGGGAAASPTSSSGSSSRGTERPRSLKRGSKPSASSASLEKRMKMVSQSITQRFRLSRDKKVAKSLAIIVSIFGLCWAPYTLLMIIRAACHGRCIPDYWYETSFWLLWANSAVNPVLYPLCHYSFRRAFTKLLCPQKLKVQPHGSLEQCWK

With `CN(C)C(=O)c1ccc(-c2ccc3c(c2)CCN(CCN2CCCC2)C3=O)cc1.Cl` the Vd [1] was 2.1 L/kg, the Cmax [2] was 989 ng/mL and the Activity [3] was “Non-toxic”. For the same molecule, the minimal effective dose [4] was 1 mg/kg, the clearance [5] was 23 mL/min/kg and the Activity [6] was “Toxic”. The Activity [7] was “Toxic”, the MTD [8] was 20 mg/kg/day and the Activity [9] was “Toxic”. It also gave a bioavailability [10] of 57%, a minimal effective dose [11] of 1 mg/kg and a half-life [12] of 48 min. It also gave an AUC(0-inf) [13] of 1650 ng·h/mL, a Tmax [14] of 18 min and a Vd [15] of 3.1 L/kg. For the same molecule, the clearance [16] was 87 mL/min/kg, the half-life [17] was 96 min and the Activity [18] was “Toxic”. For the same molecule, the MTD [19] was 200 mg/kg/day, the bioavailability [20] was 85% and the Activity [21] was “Toxic”. For the same molecule, the half-life [22] was 18 min.

Molecule `O=C1c2ccc(-c3ccc(F)cc3)cc2CCN1CCN1CCCCCC1` has an inhibition at 3 µM [23] of 47%, a Ki [24] of 5.7 nM and a Ki [25] of 47 nM.
